Test: Toxicity liver stage against HepG2, at 10uM
Format: cell-based
Parameters: test concentration 10 uM, cell line HepG2-A16-CD81EGFP
Conditions: human, HepG2-A16-CD81EGFP cells; read-out: INHIBITION
How it was run: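 Uninfected HepG2-A16-CD81EGFP cells, 3 × 10^3 per well, 1536-well, plated on prespotted compound at 10 μM final, parasite-free screening media added to match infected plates; puromycin 10 μM positive, DMSO 0.5% negative; run in parallel with 48 h PbLuc assay at 37 °C, 5% CO2; viability by CellTiter-Glo luminescence, normalized to controls.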

Row | SMILES | cytotoxicity at 10 µM [%]
1 | COc1cccc(CN(Cc2ncc[nH]2)Cc2ccco2)c1 | -8.01
2 | Cc1nc(CN(C)Cc2csc(-c3cccs3)n2)co1 | -6.06
3 | CCCN1CCN(C(=O)c2ccc3ccccc3n2)[C@H]2CS(=O)(=O)C[C@H]21 | -3.31
4 | Cc1cc(C)c2c(NCC3(O)CCCCC3)ncnc2n1 | -7.13
5 | O=C(NCCN1CCC(c2cccs2)CC1)c1ccc(F)cc1Cl | -2.83
6 | CCCc1cc(=O)[nH]c2nnc(SCC(=O)OC)n12 | 12.2
7 | FC(F)(F)CCc1ccnc(N2CCN(Cc3ccncc3)CC2)n1 | -21.2
8 | CNC(=O)c1cc(C2CCCNC2)n[nH]1 (stereo not given) | 9.03
9 | CCS(=O)(=O)c1ccc(N2CCC(N)CC2)cc1 | -6.44
10 | Cc1nn(C)c(C)c1C1CCCN1CC(=O)Nc1cccnc1 (stereo not given) | -31.7
11 | CCn1ncc2[nH]c(-c3cc(OC)c(OC)cc3OC)nc21 | -2.61
12 | NC(=O)c1ccc(NC(=O)CCN2CCCC(N3CCCC3)C2)cc1 (stereo not given) | -8.59
13 | O=C(CN1CC(c2nc(-c3ccco3)no2)C1)NCc1ccc(F)cc1 | -5.07
14 | Cc1nc(=O)c(CC(=O)N2C[C@H]3CC[C@@H](C2)N(CC2CCC2)C3)c[nH]1 | 1.43
15 | CC(C)(C)c1ncc(C(=O)NCCNC(=O)Cc2ccccc2)s1 | -6.44
16 | c1cnnc(N2CCCC2CNCc2nc(-c3ccsc3)no2)c1 (stereo not given) | -7.7
17 | O=C(NC1CCCCC1)N1CCn2c(nnc2C2CCCN2)C1 (stereo not given) | 0.336
18 | CC(C)c1cc(C(=O)NCc2nc(-c3ccc(F)cc3)n[nH]2)n[nH]1 | -1.75
19 | O=C(c1ccccc1-c1ccccc1)N1C[C@@H]2CNC[C@]2(C(=O)O)C1 | -0.265
20 | Cc1cn2c(=O)c(-c3ccnc(N(C)C4CCCCC4)n3)cnc2s1 | 9.49
21 | COc1cccc(CN2C[C@@H](F)[C@@H](OCc3nc4cnccc4[nH]3)C2)c1 | -1.72
22 | Cn1cc(CC2CCN(C(=O)NCCc3cccc(O)c3)C2)cn1 (stereo not given) | 1.05

Row | SMILES | cytotoxicity at 10 µM [%]
23 | Cc1nnsc1C(=O)N1C[C@@H]2CC[C@H]1CN(c1cnccn1)C2 | 9.88
24 | Cc1n[nH]c(C)c1NC(=O)CN1CCCC1c1c(C)nn(C)c1C (stereo not given) | -19.2
25 | CC(C)c1nnc2ccc(N3CCC(C(=O)Nc4nccs4)CC3)nn12 | 42.6
26 | CC1(NC(=O)Cc2csc(C(C)(C)C)n2)CCS(=O)(=O)C1 (stereo not given) | -4.17
27 | Cc1nc(N2CCCC2)nc2c1CCN(C(=O)C(C)C)CC2 | 5.02
28 | N#Cc1cn[nH]c1NCc1cc(I)cc(I)c1O | 1.11
29 | CCc1nc(-c2cccc(C(=O)O)c2)no1 | -10
30 | c1cnc(N2CCCC3(CCN(CC4CCOC4)CC3)C2)nc1 (stereo not given) | -2.21
31 | O=c1[nH]c2c(-c3ccccn3)nsc2c(=O)n1CC1CC1 | 36.2
32 | COc1ncccc1C(=O)N1CCCC1c1c(C)n[nH]c1C (stereo not given) | 10.7
33 | Cc1ccc(C(=O)NC2CCN(Cc3noc(C(C)(C)C)n3)CC2)s1 | 1.33
34 | Cn1cccc1C(=O)N1CCC(c2nnc(Cn3ccnc3)n2C)CC1 | -114
35 | COCC1CC2(CCN(C(=O)c3cccn3C)CC2)CN1C(C)C (stereo not given) | -14.2
36 | COc1ccccc1C(C)(C)NC(=O)c1ccc(F)c(NC(C)=O)c1 | -142
37 | Cc1nnc([C@@H]2CC[C@@H]3[C@@H](CCN3Cc3ccccn3)O2)o1 | 11.3
38 | O=C(Nc1ccccn1)NC1CCN(c2ccccc2OC(F)F)C1 (stereo not given) | 11.7
39 | CC(C)CNC(=O)c1ccc(NC(=O)NC(C)c2ccccn2)cc1 (stereo not given) | 5.26
40 | Cc1nc(Nc2ccccn2)cc(N2CCN(S(C)(=O)=O)CC2)n1 | 3.96
41 | Cc1cccc(C(C(=O)NCc2cc(C)[nH]n2)N(C)C)c1 (stereo not given) | -3.07
42 | CC(C)OCc1cccc(NC(=O)N(C)Cc2ncnn2C)c1 | 4
43 | COc1ncccc1C(=O)N1CCCC1c1c(C)nn(C)c1Cl (stereo not given) | -9.35
44 | CC(C)c1nc2n(n1)CC(Nc1ncnc3c1CCC3)CC2 (stereo not given) | -49.1

Row | SMILES | cytotoxicity at 10 µM [%]
45 | CCN(CC)Cc1ccc(C(=O)N2CCN(CC(C)O)CC2)cc1 (stereo not given) | -12.6
46 | CC(C)(C)SCC(=O)Nc1cc(-n2nnnc2C2CC2)ccc1F | -12
47 | O=C(CC1CC1)N1C[C@@H]2CCN(c3cnccn3)C[C@@H]2C1 | 5.03
48 | CC(=O)N1CCC2(CC1)CC(NS(C)(=O)=O)c1ccccc1O2 (stereo not given) | 5.53
49 | Cc1cc(NC(=O)CCN2CCCCC2Cn2cccn2)no1 (stereo not given) | 2.14
50 | COCc1ncc(CN(Cc2ccncc2)Cc2ccc(C)s2)cn1 | -47
51 | Cc1cc(N(C)CCOc2ccccc2F)nc(N)n1 | 20.1
52 | CC[C@H]1CN(S(C)(=O)=O)CC[C@H]1CC(=O)NCCOC | 2.55
53 | Cc1oncc1C(=O)NCc1cc(=O)n2c(n1)CN(CC1CC1)CCC2 | -4.5
54 | Cc1ccccc1C1(CNC(=O)NCCc2nnc3n2CCC3)CC1 | 2.48
55 | Cc1ccc(N2CCN(C(=O)COc3ncccn3)CC2)nn1 | -0.233
56 | N[C@H]1CN(Cc2cnc(N3CCCC3)nc2)C[C@@H]1C1CC1 | -45.5
57 | Cn1nc(C(=O)N2CCSCC2)cc1NC(=O)c1ccco1 | 1.11
58 | O=C(NC[C@H]1OC[C@@H](NC2CCC(F)(F)CC2)[C@@H]1O)c1ccccc1 | -4.1
59 | O=C(NCC(O)COc1ccccc1)Nc1nncs1 (stereo not given) | 0.555
60 | Cc1nc(Nc2ncccn2)cc(C2CCCN2C2CCOCC2)n1 (stereo not given) | -4.45
61 | CC(C)CCN(C(=O)c1cc2c([nH]c1=O)CCCC2=O)C1CC1 | -2.98
62 | CCn1ccnc1CN1CCCN(C(=O)c2ccnn2C)CC1 | -5.39
63 | O=C(c1ccccc1C(F)(F)F)N1C[C@@H](CN2CCOCC2)[C@@H](CO)C1 | -3.7
64 | CC(CNC(=O)c1cccnc1Oc1cccnc1)N(C)C (stereo not given) | -14
65 | CSc1ncccc1C(=O)NC(C)c1cccc(N2CCOC2=O)c1 (stereo not given) | -9.05
66 | CCOC(=O)N1CCN(C(=O)c2sc(-c3ccc(F)cc3)nc2C)CC1 | 10.7

Row | SMILES | cytotoxicity at 10 µM [%]
67 | Cc1ccc(CNCC2CCc3nnc(C(C)C)n3C2)s1 (stereo not given) | -4.43
68 | O=C(NC1CCN(c2ccccc2OC(F)F)C1)c1c[nH]nn1 (stereo not given) | -2.54
69 | Cc1nn(C)c(N2CCOCC2)c1CNC1CCc2ccccc2C1 (stereo not given) | -11.4
70 | O=C1CCCCN1CCC(=O)N1CCCCC1c1ccc(F)cc1 (stereo not given) | -41.7
71 | COc1ccccc1CC1CCCN(C(=O)c2cn[nH]c2C)C1 (stereo not given) | 7.61
72 | Cc1nc(CC(=O)N2CCc3nc(-c4cnccn4)nc(O)c3C2)cs1 | 16.2
73 | c1cc(C2CCCN2Cc2nnnn2C2CC2)cs1 (stereo not given) | -8.86
74 | Cc1cc(CN2CCN(C(=O)NCc3csc(C)n3)CC2)no1 | -17.6
75 | CCN(Cc1noc(C2CC2)n1)Cc1ccc(C#N)cc1F | -1.74
76 | CC(c1cccc(S(N)(=O)=O)c1)N(C)CCc1ccccc1 (stereo not given) | -12
77 | Cc1cc(CN2CCN(C(=O)NCc3cccs3)CC2)no1 | -11.6
78 | COc1nc(C)ccc1CNC(=O)NC(C)Cc1c(C)nn(C)c1C (stereo not given) | 8.37
79 | NC(=O)c1noc(Cn2ccc3ccccc3c2=O)n1 | 1.39
80 | Fc1ccc2c(c1)nc1n2[C@@H](CNCc2nccs2)COC1 | 1.07
81 | O=C(CCn1cnc2ccccc21)N1CCN2CCCCC2C1 (stereo not given) | -4.34
82 | N#Cc1ccc(NCC(=O)Nc2ccn(Cc3cccnc3)n2)cc1 | -11.2
83 | CC(=O)N1CCCN(C(=O)NCC2(c3cccs3)CCCC2)CC1 | 3.23
84 | CC(C)C(C#N)N1CCN(Cc2nccn2CC(F)(F)F)CC1 (stereo not given) | 0.172
85 | Cc1cn2c(n1)CCC(NC(=O)CCC(F)(F)F)C2 (stereo not given) | -9.12
86 | O=C1COC2(CCN(Cc3ccc(F)cc3)CC2)CN1 | -25.7
87 | CNc1nc(CNC(=O)Nc2cccc(F)c2C)cs1 | -5.43
88 | CN(C)CC(O)Cn1cc(NCc2ccc(Br)cc2)cn1 (stereo not given) | 7.48

Row | SMILES | cytotoxicity at 10 µM [%]
89 | Cc1cccc(S(=O)(=O)NCC(C)(C)CC(C)O)c1C#N (stereo not given) | -1.37
90 | COCCC1COC2(CCN(C(=O)c3cccnc3)CC2)C1 (stereo not given) | -72.4
91 | Cc1nc(C)c(CC(=O)Nc2nnc(C3CC3)s2)c(=O)[nH]1 | -11.2
92 | CC(Cn1cc(Br)cn1)C(=O)Nc1ccn(C)n1 (stereo not given) | -4.49
93 | CN(C)c1cc(CNc2cncc(-n3cccn3)n2)ccn1 | 6.26
94 | N#Cc1ccc(Cl)cc1NCC1CCOC1 (stereo not given) | 3.09
95 | O=C(CCn1ccc2cc(Br)ccc21)NC[C@@H]1CCCN2CCCC[C@H]12 | 8.35
96 | CC1=Nc2c(c(O)nn2C(C)C)C(c2cn(C)nc2C)S1 (stereo not given) | -3.53
97 | COC(=O)C1CN(CC(=O)Nc2cccc(OC)c2)c2ccccc21 (stereo not given) | 11.1
98 | Cc1ccc(CN2CC[C@H]3C[C@H](C(=O)N4CCCO4)O[C@@H]3C2)o1 | 7.11
99 | Cc1ccc(C)c2c(C)c(C(=O)NCCCn3cnnc3)[nH]c12 | 6.28
100 | CCC1CN(c2cnn(C)c(=O)c2Br)CCO1 (stereo not given) | -5.09
101 | Cc1ccc2c(n1)N(Cc1cccnc1)CCN(C(=O)C1CC1)C2 | -61.7
102 | Cc1n[nH]c2c1C(c1ccc(O)c(Cl)c1)SCC(=O)N2 (stereo not given) | 10.4
103 | Cc1cccc(CN2CC3(CCN(C(=O)C4CC4)CC3)OCC2=O)n1 | -4.67
104 | Cc1ccc(N2C[C@@H]3CN(C(=O)NC4CCCC4)C[C@]3(C(=O)O)C2)nn1 | 19.5
105 | Cc1nc(C2CCCN2C(=O)CCCOc2ccccc2C)no1 (stereo not given) | -2.21
106 | c1ccc(-c2ncn(CCCN3CCOCC3)c2-c2ccncc2)cc1 | -7.64
107 | CCC[C@@H]1CN(C(=O)CCc2ccco2)C[C@H]1NS(C)(=O)=O | -3.73
108 | CCc1nc(C)sc1CN(Cc1ccncc1)C1CCN(C)CC1 | 6.4
109 | COCCN(Cc1ccoc1)S(=O)(=O)c1ccc(F)c(C)c1 | -7.15
110 | CCn1cnnc1CNC(=O)N1CCC(CN2CCOCC2)CC1 | -7

Source: ChEMBL document CHEMBL4513216, “Probing the Open Global Health Chemical Diversity Library for Multistage-Active Starting Points for Next-Generation Antimalarials” (ACS Infect Dis, 2020)
